What was measured:
[1] = melting temperature; fluorescence melt of hairpins on a sequencing array, two-state fit, raised by 9.35 °C to match UV melts; conditions: sodium 0.088 M
Method in brief: (§1)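 Bootstrapped two-state fits yielded melting temperature and folding enthalpy for library hairpins. Cy3 fluorescence, with annealed Cy3 and quencher oligos, was imaged on a sequenced MiSeq flow cell in 50 mM Na-HEPES pH 8.0, 25 mM NaCl in 2.5 °C steps up to 60 °C, and normalised to pre-quench Cy3 and to control constructs. Four replicates were combined by inverse variance, and fitted temperatures were raised by 9.35 °C to match UV melts.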

[2] = folding enthalpy; higher = less favourable; fluorescence melt of hairpins on a sequencing array, two-state fit; conditions: sodium 0.088 M
Method in brief: as §1

Row | Sequence | Tm [1] | folding enthalpy [2]
1 | GACTTAACGAAAGTTGTC (((..(((....)))))) | 32.2 °C | -16.8 kcal/mol
2 | GATCGGCACTCCGATC ((((((....)))))) | 57.1 °C | -40.5 kcal/mol
3 | GGACAGAAATGTCC (((((....))))) | 53.2 °C | -25.9 kcal/mol
4 | GTGTTCGAAAGAATTCAC ((((((....)))..))) | 28.8 °C | -10.3 kcal/mol
5 | GTCCTTGGAAACAAGGGC (.(((((....))))).) | 52.3 °C | -36.7 kcal/mol
6 | AGGCTGAAAAGCCT (((((....))))) | 62.6 °C | -16.9 kcal/mol
7 | GATCCTGGGCAGGATC ((((((....)))))) | 54.2 °C | -35.7 kcal/mol
8 | GCGACACATCGC ((((....)))) | 50.3 °C | -24.2 kcal/mol
9 | GTGTAACCGAAAGGTCAC (((..(((....)))))) | 43.6 °C | -22.6 kcal/mol
10 | GCACCCGAAAGGGCTTGC ((((((....)))..))) | 46.6 °C | -14.9 kcal/mol
11 | GATCTGCAACAGATC ((((((...)))))) | 46.3 °C | -28.8 kcal/mol
12 | GTAAGGGGAAACCCTTGC (.(((((....))))).) | 46.2 °C | -23.3 kcal/mol
13 | GTCCGCGAAAGCGGTGAC ((((((....)))..))) | 41 °C | -8.67 kcal/mol
14 | GCATGGCGAAAGCCAAGC ((.((((....)))).)) | 61.6 °C | -17.6 kcal/mol
15 | GTCAACGAAAGTTAGAC ((((((....))).))) | 41 °C | -23.5 kcal/mol
16 | GGGTAAACGAAAGTTCCC (((..(((....)))))) | 39.8 °C | -20.7 kcal/mol
17 | GGCACCGAAAGGTCGGCC ((((((....)))..))) | 49.9 °C | -21.8 kcal/mol
18 | GCGTTCGAAAGAAGGCGC ((((((....)))..))) | 55.6 °C | -33.6 kcal/mol
19 | GTGCAAGGAAACTTGCAC (((((((....))))))) | 65.8 °C | -31.8 kcal/mol
20 | GTAGGCGAAAGCCGATAC ((((((....)))..))) | 41.5 °C | -10.1 kcal/mol
21 | GCGTTGCGAAAGCCAAGC ((.(.((....)).).)) | 46.9 °C | -21.3 kcal/mol
22 | GCGGTGCCCCGC ((((....)))) | 54.3 °C | -18.8 kcal/mol
23 | GAGGCGCGAAAGCGCTC (((.(((....)))))) | 46.6 °C | -7.37 kcal/mol
24 | GTTTCCGAAAGGACGAAC ((((((....)))..))) | 21.9 °C | -9.15 kcal/mol

Row | Sequence | Tm [1] | folding enthalpy [2]
25 | GAAGGACGAAAGTCTTC (((.(((....)))))) | 39.8 °C | -14.7 kcal/mol
26 | GGTCTGCGAAAGCACACC (((.(((....))).))) | 42.1 °C | -20.9 kcal/mol
27 | GTCCCGGGAAACTGGGGC (.(((.(....).))).) | 48.6 °C | -41.1 kcal/mol
28 | GCGCCAGGAAACCGACGC (((.(.(....).).))) | 39.4 °C | -29.5 kcal/mol
29 | GTATTACGAAAGTAGTAC (((.(((....))).))) | 41.3 °C | -28.4 kcal/mol
30 | GACGTGCGAAAGCAAGTC (((.(((....))).))) | 60.5 °C | -31.5 kcal/mol
31 | GATTTCCCGAAAGGGATC (((..(((....)))))) | 26.2 °C | -10.4 kcal/mol
32 | GTTGCCGAAAGGCACAAC ((((((....)))..))) | 35.7 °C | -8.02 kcal/mol
33 | GGAAGCGAAAGCTGTCC ((((((....))).))) | 47.4 °C | -14.5 kcal/mol
34 | GCGAGTAATCGC ((((....)))) | 58.6 °C | -20.9 kcal/mol
35 | GTATGGAAACATAC (((((....))))) | 43.4 °C | -23.5 kcal/mol
36 | GAACCCGAAAGGGGTTC ((((((....))).))) | 61.1 °C | -26 kcal/mol
37 | GAGTGCGGAAACGTACTC ((((.((....)).)))) | 53.9 °C | -43.3 kcal/mol
38 | GATCCTAGTCAGGATC ((((((....)))))) | 51.6 °C | -45.9 kcal/mol
39 | GGGCCACGAAAGTGCCCC (((.(((....))).))) | 59.3 °C | -17.3 kcal/mol
40 | GTATGGGCGAAAGCCTAC (((..(((....)))))) | 36.9 °C | -7.19 kcal/mol
41 | GGTGACCGAAAGGTGACC (((.(((....))).))) | 54.4 °C | -42.5 kcal/mol
42 | GCTAAGCGAAAGCTAGGC ((..(((....)))..)) | 47.4 °C | -17.6 kcal/mol
43 | GCCTTGCGAAAGCATCGC ((..(((....)))..)) | 51 °C | -12.4 kcal/mol
44 | CGCACGGAAACGTCGCG ((((((....))).))) | 51.1 °C | -35.8 kcal/mol
45 | GTGTCCGGAAACGGATAC ((.((((....)))).)) | 53.3 °C | -38.6 kcal/mol
46 | GTACGCGAAAGCGCTAC ((((((....))).))) | 42.2 °C | -13.2 kcal/mol
47 | GTCCCCGAAAGGGGCGAC ((((((....)))..))) | 65.8 °C | -14 kcal/mol
48 | GCCTTAGAAATAAGGC ((((((....)))))) | 52.9 °C | -30.2 kcal/mol

Row | Sequence | Tm [1] | folding enthalpy [2]
49 | GGTGAGGGAAACCTCATC (.(((((....))))).) | 48.5 °C | -25.1 kcal/mol
50 | GTGGTTGGAAACAACCGC (.(((((....))))).) | 55.7 °C | -31 kcal/mol
51 | GATCTGAATACAGATC ((((((....)))))) | 47.7 °C | -39.7 kcal/mol
52 | GATCAGCTTACTGATC ((((((....)))))) | 51.3 °C | -34 kcal/mol
53 | GATCATTACGATGATC ((((((....)))))) | 48.5 °C | -34.9 kcal/mol
54 | GATCTAGCAATAGATC ((((((....)))))) | 47.6 °C | -39.6 kcal/mol
55 | GAACTTGGAAACAAGTCC (.(((((....))))).) | 36 °C | -16.4 kcal/mol
56 | GGATTAGGAAACTAGTCC (((.(((....))).))) | 37.2 °C | -25.2 kcal/mol
57 | GTCTTAGAAATAAGAC ((((((....)))))) | 43.4 °C | -26.5 kcal/mol
58 | GGTATGCGAAAGCAACC (((.(((....)))))) | 47.7 °C | -14.5 kcal/mol
59 | GATCGAGTCGTCGATC ((((((....)))))) | 54.9 °C | -35.6 kcal/mol
60 | GTCCATGGAAACGTGGAC (((((.(....).))))) | 52.9 °C | -48.1 kcal/mol
61 | GCTATGGGAAACCATAAC (.(((((....))))).) | 28.7 °C | -12.8 kcal/mol
62 | GCTCGACGAAAGTCCAGC (((.(((....))).))) | 44.6 °C | -24.1 kcal/mol
63 | GGATTAGCGAAAGCTTCC (((..(((....)))))) | 32.7 °C | -11.1 kcal/mol
64 | GCGATTAATCGC ((((....)))) | 56.1 °C | -29.4 kcal/mol
65 | GTGAAACGAAAGTTCCAC (((.(((....))).))) | 43.9 °C | -22.8 kcal/mol
66 | GATCCCGGAAACAGGATC (((((.(....).))))) | 38.8 °C | -28.8 kcal/mol
67 | GATCTTGGGCAAGATC ((((((....)))))) | 46.7 °C | -37.4 kcal/mol
68 | GTCATACGAAAGTAGGAC (((.(((....))).))) | 53.9 °C | -29.3 kcal/mol
69 | GGACTAGAAATAGTCC ((((((....)))))) | 52.9 °C | -33 kcal/mol
70 | GCATCGCGAAAGCCAGGC ((.(.((....)).).)) | 37.2 °C | -10.4 kcal/mol
71 | GATGTGCGAAAGCAATC (((.(((....)))))) | 38.2 °C | -11.3 kcal/mol
72 | GTACCACGAAAGTGTTAC (((.(((....))).))) | 39.2 °C | -24.1 kcal/mol

Row | Sequence | Tm [1] | folding enthalpy [2]
73 | GAGGACGAAAGTCGGCTC ((((((....)))..))) | 45.6 °C | -16.7 kcal/mol
74 | GATCACAGTCGTGATC ((((((....)))))) | 56.2 °C | -44.9 kcal/mol
75 | GTCCGTGGAAACATGGAC ((((.((....)).)))) | 53.6 °C | -36.9 kcal/mol
76 | GCTTACGAAAGTACAAGC ((((((....)))..))) | 37.6 °C | -20 kcal/mol
77 | GGGTAGGGAAACCTGTCC ((..(((....)))..)) | 32.3 °C | -17.2 kcal/mol
78 | GATCACATTCGTGATC ((((((....)))))) | 59.4 °C | -39.2 kcal/mol
79 | GCCAGCGAAAGCTCAGGC ((((((....)))..))) | 49.9 °C | -30.4 kcal/mol
80 | GCTGTGCGAAAGCATAGC (((.(((....))).))) | 59.4 °C | -57.9 kcal/mol
81 | GATCTACTGGTAGATC ((((((....)))))) | 52.8 °C | -43.6 kcal/mol
82 | GTTCGCCGAAAGGCTAAC (((.(((....))).))) | 44.7 °C | -19.6 kcal/mol
83 | GATCGGTAGGCCGATC ((((((....)))))) | 57.9 °C | -40.5 kcal/mol
84 | GGGCTCGAAAGAGGACCC ((((((....)))..))) | 49.5 °C | -20.9 kcal/mol
85 | GGACCAGGAAACCAGTCC ((((..(....)..)))) | 33.9 °C | -20.3 kcal/mol
86 | GGCGTAGAAATACGCC ((((((....)))))) | 66.1 °C | -37.5 kcal/mol
87 | GTAGACGGAAACATCTAC (((((.(....).))))) | 31 °C | -21 kcal/mol
88 | GTTCATGGAAACATGGAC ((.((((....)))).)) | 46.3 °C | -27.7 kcal/mol
89 | GAGACCGAAAGGTGGCTC ((((((....)))..))) | 43.4 °C | -19.2 kcal/mol
90 | GCCTACGAAAGTATGGC ((((((....))).))) | 52.3 °C | -24.6 kcal/mol
91 | GATCGTTTTAACGATC ((((((....)))))) | 60.8 °C | -42.2 kcal/mol
92 | CGGATACGGAAACGTCCG (((..(((....)))))) | 40.4 °C | -18.6 kcal/mol
93 | GTGCAAGGAAACTTACAC (((.(((....))).))) | 34.8 °C | -21.5 kcal/mol

Reference: the array DNA melting data of Ke et al. (doi:10.1101/2024.01.08.574731)
